These results are taken from publication PMC6889220 (ACS chemical neuroscience, 2019).

Like-named read-outs stand apart in the source and are kept apart here.

Data set [1] addresses T1, human α2A adrenergic receptor (Homo sapiens, UniProt P08913).
T1 sequence (P08913 1-465): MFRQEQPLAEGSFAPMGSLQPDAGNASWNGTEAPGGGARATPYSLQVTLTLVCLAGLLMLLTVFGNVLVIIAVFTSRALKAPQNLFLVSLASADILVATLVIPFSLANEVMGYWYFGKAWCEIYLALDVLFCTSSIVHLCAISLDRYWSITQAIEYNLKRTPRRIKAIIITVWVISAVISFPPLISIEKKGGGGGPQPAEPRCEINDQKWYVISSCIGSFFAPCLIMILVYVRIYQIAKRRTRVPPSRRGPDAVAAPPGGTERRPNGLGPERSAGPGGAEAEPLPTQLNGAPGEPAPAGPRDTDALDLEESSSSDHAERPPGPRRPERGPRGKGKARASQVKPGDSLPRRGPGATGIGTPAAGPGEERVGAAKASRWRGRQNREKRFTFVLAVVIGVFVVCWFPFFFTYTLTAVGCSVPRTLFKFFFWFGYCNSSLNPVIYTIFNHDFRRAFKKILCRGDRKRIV
Briefly: [35S]GTPγS binding assay. The class given is biochemical. Particulars: 1 μM RX 821002 (selective α2 antagonist). (GTPγS is a poorly hydrolysed GTP analogue; its binding reports G protein activation.)

Another data set concerns Xenopus laevis tadpoles. Briefly: Hypnotic activity Xenopus laevis tadpole bioassay. It is filed as in vivo. Conditions: for EC50: Xenopus laevis. The method in brief:
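Albino tadpoles at stages 45–47, 10 per dish, kept at 21–22 °C. They were exposed for 30 min to graded concentrations of test compound, with or without 10 μM atipamezole, in E3 artificial pond water containing <0.01% (v/v) DMSO. Loss of spontaneous movement was scored. Animals were then moved to fresh pond water and watched for toxicity. Each concentration was run in triplicate and reported as mean ± SEM.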

A further data set has as its target T2, recombinant human α2A -R (Homo sapiens, UniProt P08913).
T2 sequence (P08913 1-465): T1 sequence (P08913 1-465)
Briefly: [3H]clonidine radioligand competitive binding assay. Particulars: Kd with the Cheng–Prusoff correction, 15 nM [3H]-clonidine.

Data set [2] concerns the target human serum albumin (hSA) (Homo sapiens, UniProt P02768). Kind of data set: Isothermal titration calorimetry with human serum albumin. It is filed as binding. The gist of the method:
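The calorimeter cell held 20 μM human serum albumin in PBS (150 mM NaCl, 20 mM sodium phosphate, pH 7.4), with ddH2O in the reference cell. The titrant was 0.22 mM test compound, made as a filtered saturated PBS solution with concentration checked by UV absorbance. Injections were spaced 300 s apart at 30 °C. Data were corrected for heats of dilution and fitted to a single set of independent sites. Ka from triplicate runs was averaged.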
In general terms: ITC needs no label: the signal is the heat of the interaction.

The next data set has as its system albumin. Conditions: cited from earlier work.
Setting [3] is: 0.5 h, read-out: hypnotic EC50 (loss of spontaneous movement).

Sequence of human serum albumin (hSA) (P02768 25-609): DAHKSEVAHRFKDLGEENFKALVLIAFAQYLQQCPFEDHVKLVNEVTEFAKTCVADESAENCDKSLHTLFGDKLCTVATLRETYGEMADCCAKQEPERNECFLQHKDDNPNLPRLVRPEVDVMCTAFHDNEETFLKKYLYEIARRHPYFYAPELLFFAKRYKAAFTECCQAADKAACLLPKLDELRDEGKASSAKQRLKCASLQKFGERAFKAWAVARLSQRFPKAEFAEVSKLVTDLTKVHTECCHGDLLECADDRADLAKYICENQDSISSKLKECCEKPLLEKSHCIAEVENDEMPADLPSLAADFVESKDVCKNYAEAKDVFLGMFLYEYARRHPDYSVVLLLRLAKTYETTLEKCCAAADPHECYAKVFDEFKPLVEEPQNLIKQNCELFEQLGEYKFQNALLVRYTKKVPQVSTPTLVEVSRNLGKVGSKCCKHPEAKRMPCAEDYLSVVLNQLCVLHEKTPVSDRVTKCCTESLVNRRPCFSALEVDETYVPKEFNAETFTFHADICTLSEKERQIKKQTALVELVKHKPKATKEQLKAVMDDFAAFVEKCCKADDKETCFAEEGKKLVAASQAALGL

On to `CC(c1cccc(C2(C(F)(F)F)N=N2)c1)c1cnc[nH]1` (stereo not drawn) [azi-medetomidine, 5-(1-(3-(3-(trifluoromethyl)-3H-diazirine-3-yl)phenyl)ethyl)-1H-imidazole], for which the “α2A-R activity in the presence of RX 821,002” value in data set [1] is recorded as “eliminated all α2A -R activity”. The EC50 (as a rule, the concentration giving half of the maximal effect) in the data set with Xenopus laevis tadpoles (setting [3]) came to 4650 nM. In addition, the “toxicity in Xenopus tadpoles” value in the data set with Xenopus laevis tadpoles (observed after transfer to fresh pond water) is “did not display any frank toxicity”. Further, the Kd (in general, the free concentration of one partner at which half of the binding sites on the other are occupied at equilibrium, for simple one-to-one binding) came out at 3.68 nM at recombinant human α2A -R (with UV exposure (350 nm light, 30 min)); 2.1 nM on recombinant human α2A -R (without UV); 29000 nM in data set [2].
For `Cc1cccc([C@H](C)c2cnc[nH]2)c1C` [dexmedetomidine, reference compound], the EC50 in the data set on Xenopus laevis tadpoles (setting [3]) worked out at 860 nM; with Xenopus laevis tadpoles (read-out: behavioral EC50 in Xenopus tadpoles) it was 800 nM. For the same molecule, the “fraction bound to albumin in plasma” value in the data set with albumin was over 90%.
